The target of assay [1] is T1, Leukotriene A-4 hydrolase (Homo sapiens, UniProt P09960).
T1 sequence (P09960 whole entry): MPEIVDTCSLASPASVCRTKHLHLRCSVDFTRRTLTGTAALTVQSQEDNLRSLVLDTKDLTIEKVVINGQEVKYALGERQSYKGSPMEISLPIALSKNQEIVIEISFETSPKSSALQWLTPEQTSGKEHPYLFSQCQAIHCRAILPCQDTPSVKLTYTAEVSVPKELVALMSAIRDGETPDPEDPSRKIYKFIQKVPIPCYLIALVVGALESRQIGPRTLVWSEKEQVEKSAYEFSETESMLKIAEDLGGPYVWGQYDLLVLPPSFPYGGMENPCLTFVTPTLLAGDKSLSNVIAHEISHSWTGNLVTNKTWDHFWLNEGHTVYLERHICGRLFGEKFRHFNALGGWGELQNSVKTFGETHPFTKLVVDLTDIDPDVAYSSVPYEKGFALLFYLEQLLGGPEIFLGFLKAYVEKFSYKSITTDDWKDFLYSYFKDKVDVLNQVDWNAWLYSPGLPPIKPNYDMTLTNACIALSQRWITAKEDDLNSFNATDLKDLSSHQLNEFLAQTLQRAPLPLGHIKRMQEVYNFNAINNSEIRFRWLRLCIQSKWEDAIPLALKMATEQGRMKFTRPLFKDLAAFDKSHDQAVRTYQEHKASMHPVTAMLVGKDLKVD
Nature of the assay: Competitive inhibition of human recombinant LTA4H using alanine-p-nitroanilide as substrate by spectrophotometric analysis. A digest of the protocol: (§1)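 Human LTA4H, 5 µg per assay, in 10 mM Tris–HCl pH 7.5 with 0.1 mM KCl. Alanine-p-nitroanilide used as substrate (Km 2 mM). Enzyme added last to start the 1 ml reaction at 30 °C. Release of p-nitroanilide followed continuously at 405 nm for initial rates. Ki from Dixon plots assuming rapid-equilibrium kinetics.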

For assay [2], the target named is T2, Cytosol aminopeptidase (Bos taurus, UniProt P00727).
T2 sequence (P00727 whole entry): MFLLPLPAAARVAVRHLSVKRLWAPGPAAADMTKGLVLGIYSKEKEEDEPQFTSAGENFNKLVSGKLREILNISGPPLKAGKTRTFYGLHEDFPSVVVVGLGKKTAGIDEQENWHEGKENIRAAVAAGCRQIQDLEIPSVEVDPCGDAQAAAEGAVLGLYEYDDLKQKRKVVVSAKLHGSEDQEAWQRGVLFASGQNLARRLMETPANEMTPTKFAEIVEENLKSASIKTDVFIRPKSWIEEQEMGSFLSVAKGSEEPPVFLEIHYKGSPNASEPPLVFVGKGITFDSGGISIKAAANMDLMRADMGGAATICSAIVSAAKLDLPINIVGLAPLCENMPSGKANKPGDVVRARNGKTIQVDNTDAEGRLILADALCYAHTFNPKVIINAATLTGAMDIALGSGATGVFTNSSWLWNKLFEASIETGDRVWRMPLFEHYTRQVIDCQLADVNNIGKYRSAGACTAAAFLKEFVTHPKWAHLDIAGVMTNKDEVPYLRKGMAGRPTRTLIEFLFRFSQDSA
Nature of the assay: Competitive inhibition of bovine LAPc using L-leucine-p-nitroanilide as substrate by spectrophotometric analysis. Put shortly: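 Cytosolic leucine aminopeptidase from bovine kidney, 20 Units per assay, in 0.1 M Tris–HCl pH 8.0 with 0.1 mM ZnCl2, 5 mM MnCl2 and 1 M KCl. Km for L-leucine-p-nitroanilide 2 mM. Reaction started by adding enzyme to 1 ml medium at 30 °C. p-Nitroanilide release followed continuously at 405 nm (ε = 10,800 M-1 cm-1) for initial velocities. Ki taken from Dixon plots.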

In assay [3] the target is T3, Aminopeptidase N (Sus scrofa, UniProt P15145).
T3 sequence (P15145 whole entry): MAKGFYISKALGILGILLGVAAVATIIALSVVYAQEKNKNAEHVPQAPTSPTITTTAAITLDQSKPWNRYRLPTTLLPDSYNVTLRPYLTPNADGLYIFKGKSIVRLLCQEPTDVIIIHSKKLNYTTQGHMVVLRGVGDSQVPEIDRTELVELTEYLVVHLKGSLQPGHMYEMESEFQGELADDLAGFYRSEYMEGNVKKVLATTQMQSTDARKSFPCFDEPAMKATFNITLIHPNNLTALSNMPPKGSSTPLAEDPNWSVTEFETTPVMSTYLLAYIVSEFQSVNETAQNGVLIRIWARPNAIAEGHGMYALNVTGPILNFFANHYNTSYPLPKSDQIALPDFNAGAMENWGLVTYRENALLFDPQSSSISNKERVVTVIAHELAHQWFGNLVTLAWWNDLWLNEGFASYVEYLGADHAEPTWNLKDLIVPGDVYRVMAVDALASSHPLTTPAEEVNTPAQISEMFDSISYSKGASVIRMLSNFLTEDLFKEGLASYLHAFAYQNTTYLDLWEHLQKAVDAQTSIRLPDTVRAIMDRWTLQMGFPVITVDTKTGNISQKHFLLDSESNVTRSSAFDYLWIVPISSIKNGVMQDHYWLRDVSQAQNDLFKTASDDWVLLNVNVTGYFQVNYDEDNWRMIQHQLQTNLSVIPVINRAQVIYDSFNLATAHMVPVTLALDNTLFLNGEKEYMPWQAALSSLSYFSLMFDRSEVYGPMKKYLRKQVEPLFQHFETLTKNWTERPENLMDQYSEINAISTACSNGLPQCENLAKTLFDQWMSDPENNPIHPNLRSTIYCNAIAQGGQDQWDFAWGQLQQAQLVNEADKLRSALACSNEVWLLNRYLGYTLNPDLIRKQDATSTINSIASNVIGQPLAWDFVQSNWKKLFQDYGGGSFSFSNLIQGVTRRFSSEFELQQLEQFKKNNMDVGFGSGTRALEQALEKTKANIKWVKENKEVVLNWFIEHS
The assay is described as follows: Competitive inhibition of pig APN using L-leucine-p-nitroanilide as substrate by Dixon-plot analysis.

The target in assay [4] is T3, Aminopeptidase N. The assay is described as follows: Competitive inhibition of pig APN using L-leucine-p-nitroanilide as substrate by spectrophotometric analysis. A digest of the protocol: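 Porcine kidney aminopeptidase-N, 1 mUnit per assay, in 0.02 M Tris–HCl pH 7.5 at 30 °C. L-Leucine-p-nitroanilide substrate, Km 0.2 mM. Enzyme addition starts the reaction. Continuous 405 nm read of p-nitroanilide release. Ki from Dixon plots for rapid-equilibrium inhibitors. For slow-binding inhibitors, progress curves were run with 3 nM enzyme and substrate at Km, steady state reached after 1.5 h, and Ki taken from Morrison plots.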

Assay [5] concerns the target T2, Cytosol aminopeptidase. The assay is described as follows: Competitive inhibition of bovine LAPc using L-leucine-p-nitroanilide as substrate by Dixon-plot analysis.
Assay [6] has as its target T1, Leukotriene A-4 hydrolase. The assay is described as follows: Competitive inhibition of human recombinant LTA4H using alanine-p-nitroanilide as substrate by Dixon-plot analysis. Put shortly:
as §1

Assay [7] concerns the target Aminopeptidase N (Homo sapiens, UniProt P15144).

This is an account of results in ChEMBL document CHEMBL2177052, “Rapid and efficient synthesis of a novel series of substituted aminobenzosuberone derivatives as potent, selective, non-peptidic neutral aminopeptidase inhibitors” (Bioorg Med Chem, 2012).

Aminopeptidase N (Homo sapiens, UniProt P15144), sequence (P15144 whole entry): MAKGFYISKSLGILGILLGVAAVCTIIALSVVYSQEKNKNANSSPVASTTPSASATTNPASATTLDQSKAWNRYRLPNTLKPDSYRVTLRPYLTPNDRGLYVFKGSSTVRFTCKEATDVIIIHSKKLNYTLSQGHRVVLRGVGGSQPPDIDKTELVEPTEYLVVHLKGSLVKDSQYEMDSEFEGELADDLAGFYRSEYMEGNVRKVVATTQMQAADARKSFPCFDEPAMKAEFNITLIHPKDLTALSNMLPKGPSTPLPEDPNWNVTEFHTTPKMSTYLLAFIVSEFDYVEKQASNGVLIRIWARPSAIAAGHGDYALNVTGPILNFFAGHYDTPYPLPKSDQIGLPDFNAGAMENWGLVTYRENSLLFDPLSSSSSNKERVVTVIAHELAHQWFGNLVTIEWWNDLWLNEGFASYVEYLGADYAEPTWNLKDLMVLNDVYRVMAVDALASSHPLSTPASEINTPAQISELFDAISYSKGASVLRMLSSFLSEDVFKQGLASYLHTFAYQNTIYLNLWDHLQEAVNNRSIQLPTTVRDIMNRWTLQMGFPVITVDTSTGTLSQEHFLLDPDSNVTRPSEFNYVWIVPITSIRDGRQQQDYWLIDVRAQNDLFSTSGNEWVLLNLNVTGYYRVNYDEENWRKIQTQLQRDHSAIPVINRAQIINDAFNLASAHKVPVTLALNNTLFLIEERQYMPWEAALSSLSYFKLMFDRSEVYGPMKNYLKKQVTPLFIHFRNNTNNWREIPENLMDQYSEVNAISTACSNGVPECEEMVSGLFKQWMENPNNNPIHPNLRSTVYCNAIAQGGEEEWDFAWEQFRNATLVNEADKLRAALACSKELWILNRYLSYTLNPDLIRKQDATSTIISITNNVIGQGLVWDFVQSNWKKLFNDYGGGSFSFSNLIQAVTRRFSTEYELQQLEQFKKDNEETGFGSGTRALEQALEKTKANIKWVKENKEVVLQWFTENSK

By Ki is commonly meant a dissociation constant, usually derived from enzyme kinetics or from competition with a known ligand. Take `N[C@H]1CCc2ccccc2[C@@H](CCCc2ccccc2)C1=O` (racemic): the Ki was greater than 100 µM in assay [1], greater than 100 µM in assay [2] and 12 µM in assay [3].

In the case of `N[C@H]1CCc2ccccc2[C@H](Sc2ccccc2)C1=O` (racemic), the inhibitory constant (Ki) was greater than 100 µM in assay [1], greater than 100 µM in assay [2] and 0.06 µM in assay [4].

`NC1Cc2ccccc2CC1=O` (stereo not given) had an inhibition constant (Ki) in assay [2] greater than 1000 µM.

Regarding `N[C@H]1CCc2ccccc2[C@H](SCc2ccccc2)C1=O` (racemic), the figures for the Ki in assay [1], in assay [5] and in assay [4] were greater than 100 µM, 40 µM and 0.083 µM, respectively.

`N[C@H]1CCc2ccccc2[C@H](F)C1=O` (racemic): the inhibition constant (Ki) in assay [1] is greater than 1000 µM; in assay [2], greater than 1000 µM; in assay [3] it was 0.3 µM.

In the case of `N[C@H]1CCc2ccccc2[C@@H](Sc2ccccc2)C1=O` (racemic), the inhibition constant (Ki) is greater than 100 µM in assay [1], greater than 100 µM in assay [2] and 0.06 µM in assay [4].

For `N[C@H]1CCc2ccccc2[C@H](CCc2ccccc2)C1=O` (racemic), the inhibitory constant (Ki) in assay [6] turned out to be 470 µM; in assay [3] it was 88 µM.

Turning to `N[C@H]1CCc2ccccc2[C@@H](Cc2ccccc2)C1=O` (racemic), the Ki in assay [1] was greater than 100 µM; in assay [2] it was greater than 100 µM; in assay [3], 13 µM.

On to `N[C@H]1CCc2ccccc2CC1=O`, for which the Ki in assay [1] was greater than 1000 µM; in assay [2], greater than 1000 µM; in assay [3], 1 µM; in assay [7] it was 1 µM.

In the case of `N[C@H]1CCc2ccccc2[C@@H](CCc2ccccc2)C1=O` (racemic), the Ki in assay [1] was greater than 100 µM; in assay [2] it was greater than 100 µM; in assay [3], 22 µM.

With `N[C@H]1CCc2ccccc2/C(=C/c2ccccc2)C1=O`, the Ki in assay [6] was 380 µM; in assay [3] it was 80 µM.
